Results on five compounds are retold here after ChEMBL document CHEMBL3616444, “Design, synthesis and pharmacological evaluation of pyrimidobenzothiazole-3-carboxylate derivatives as selective L-type calcium channel blockers” (Bioorg Med Chem, 2015).

The subject of data set [1] is Rattus norvegicus. Kind of data set: Antihypertensive activity in Norwegian albino rat model of DOCA-salt-induced hypertension assessed as inhibition of systolic blood pressure at 10 mg/kg, po after 4 hrs by non-invasive tail cuff method relative to control. The format is functional. An outline of the steps: (§1)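 DOCA-salt hypertensive rats; systolic pressure by tail cuff after 10 mg/kg, recorded hourly from 0 to 10 h; percent inhibition computed. Data as mean ± SEM, repeated-measures ANOVA.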

Data set [2] deals with Rattus norvegicus. Put plainly: Antihypertensive activity in Norwegian albino rat model of DOCA-salt-induced hypertension assessed as inhibition of systolic blood pressure at 10 mg/kg, po after 9 hrs by non-invasive tail cuff method relative to control. The data set is classed as functional. An outline of the steps: as §1
Data set [3] concerns Rattus norvegicus. Kind of data set: Antihypertensive activity in Norwegian albino rat model of DOCA-salt-induced hypertension assessed as inhibition of systolic blood pressure at 10 mg/kg, po after 10 hrs by non-invasive tail cuff method relative to control. The format is functional. In a few lines:
as §1

For data set [4], the system named is Rattus norvegicus. Kind of data set: Antihypertensive activity in Norwegian albino rat assessed as inhibition of systolic blood pressure at 10 mg/kg, po after 0.3 hrs by invasive carotid artery cannulation method relative to control. The format is functional.
The subject of data set [5] is Rattus norvegicus. Kind of data set: Gastrointestinal toxicity in Norwegian rat assessed as ulcerative index at 50 mg/kg, po after 17 hrs. The data set is classed as organism-based. The note with it: in vivo.
The subject of data set [6] is Rattus norvegicus. Put plainly: Antihypertensive activity in Norwegian albino rat model of DOCA-salt-induced hypertension assessed as inhibition of systolic blood pressure at 10 mg/kg, po after 6 hrs by non-invasive tail cuff method relative to control. The data set is classed as functional. In a few lines: as §1
In data set [7] the test system is Rattus norvegicus. Put plainly: Antihypertensive activity in Norwegian albino rat model of DOCA-salt-induced hypertension assessed as inhibition of systolic blood pressure at 10 mg/kg, po after 7 hrs by non-invasive tail cuff method relative to control. The data set is classed as functional. An outline of the steps: as §1
A short description of the next data set: physchem. To be noted: buffer, pH 7.4.
For data set [8], the system named is Rattus norvegicus. Kind of data set: Antihypertensive activity in Norwegian albino rat assessed as inhibition of systolic blood pressure at 10 mg/kg, po after 1 hr by invasive carotid artery cannulation method relative to control. The data set is classed as functional.
Data set [9] deals with Rattus norvegicus. Kind of data set: Antihypertensive activity in Norwegian albino rat model of DOCA-salt-induced hypertension assessed as inhibition of systolic blood pressure at 10 mg/kg, po after 8 hrs by non-invasive tail cuff method relative to control. The data set is classed as functional. An outline of the steps: as §1
For data set [10], the system named is Rattus norvegicus. Kind of data set: Antihypertensive activity in Norwegian albino rat assessed as inhibition of systolic blood pressure at 10 mg/kg, po after 0.15 hrs by invasive carotid artery cannulation method relative to control. The format is functional.
A short description of data set [11]: Inhibition of porcine kidney ACE assessed as reduction in hippuryl-histidyl-leucine hydrolysis to hippuric acid release incubated for 30 mins high-throughput colorimetric method. On the set-up: species or system Sus scrofa. An outline of the steps: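 Porcine kidney ACE in 1 M sodium borate buffer pH 8.2 with 0.3 M NaCl and 5 mM HHL substrate (stock); 37 °C for 30 min, stopped with 1 M HCl. Released hippuric acid complexed with pyridine and benzene sulfonyl chloride, cooled on ice, yellow colour read at 410 nm; IC50 from log plots, at least five determinations per concentration.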

The subject of data set [12] is Rattus norvegicus. Kind of data set: Antihypertensive activity in Norwegian albino rat assessed as inhibition of systolic blood pressure at 10 mg/kg, po after 2 hrs by invasive carotid artery cannulation method relative to control. The data set is classed as functional.
The test system of data set [13] is Rattus norvegicus. Put plainly: Antihypertensive activity in Norwegian albino rat model of DOCA-salt-induced hypertension assessed as inhibition of systolic blood pressure at 10 mg/kg, po after 5 hrs by non-invasive tail cuff method relative to control. The format is functional. In a few lines: as §1
The subject of data set [14] is Rattus norvegicus. Kind of data set: Antihypertensive activity in Norwegian albino rat assessed as inhibition of systolic blood pressure at 10 mg/kg, po after 3 hrs by invasive carotid artery cannulation method relative to control. The format is functional.
Data set [15] relates to Rattus norvegicus. Put plainly: Antihypertensive activity in Norwegian albino rat model of DOCA-salt-induced hypertension assessed as inhibition of systolic blood pressure at 10 mg/kg, po after 2 hrs by non-invasive tail cuff method relative to control. The data set is classed as functional. An outline of the steps: as §1
Data set [16] deals with Rattus norvegicus. Put plainly: Antihypertensive activity in Norwegian albino rat model of DOCA-salt-induced hypertension assessed as inhibition of systolic blood pressure at 10 mg/kg, po after 3 hrs by non-invasive tail cuff method relative to control. The format is functional. An outline of the steps: as §1
Data set [17] has as its system Rattus norvegicus. Put plainly: Antihypertensive activity in Norwegian albino rat assessed as inhibition of systolic blood pressure at 10 mg/kg, po after 4 hrs by invasive carotid artery cannulation method relative to control. The format is functional.
Data set [18] concerns Rattus norvegicus. Kind of data set: Antihypertensive activity in Norwegian albino rat model of DOCA-salt-induced hypertension assessed as inhibition of systolic blood pressure at 10 mg/kg, po after 1 hr by non-invasive tail cuff method relative to control. The data set is classed as functional. An outline of the steps: as §1
Data set [19] concerns the target Myosin light chain kinase, smooth muscle (Homo sapiens, UniProt Q15746). Kind of data set: Inhibition of MLCK (unknown origin) incubated for 15 mins using [gamma-32P]-ATP by scintillation counting method. An outline of the steps: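 Active MLCK thawed on ice with kinase assay and dilution buffers and substrate; reaction with γ-32P-ATP incubated 15 min at 30 °C in a water bath, spotted on phosphocellulose P81 paper, washed three times ~10 min in 1% phosphoric acid. Radioactivity by scintillation counting, blank-corrected cpm converted to specific activity (nmol/min/mg); IC50 from log plots, at least five determinations per concentration.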

Data set [20] concerns Rattus norvegicus. Put plainly: Antihypertensive activity in Norwegian albino rat assessed as inhibition of diastolic blood pressure at 10 mg/kg, po after 0.3 hrs by invasive carotid artery cannulation method relative to control.
The subject of data set [21] is Rattus norvegicus. Kind of data set: Antihypertensive activity in Norwegian albino rat assessed as inhibition of diastolic blood pressure at 10 mg/kg, po after 4 hrs by invasive carotid artery cannulation method relative to control.
Data set [22] concerns Rattus norvegicus. Put plainly: Antihypertensive activity in Norwegian albino rat assessed as inhibition of diastolic blood pressure at 10 mg/kg, po after 0.15 hrs by invasive carotid artery cannulation method relative to control.
The test system of data set [23] is Rattus norvegicus. Kind of data set: Antihypertensive activity in Norwegian albino rat assessed as inhibition of diastolic blood pressure at 10 mg/kg, po after 1 hr by invasive carotid artery cannulation method relative to control.
The subject of data set [24] is Rattus norvegicus. Kind of data set: Antihypertensive activity in Norwegian albino rat assessed as inhibition of diastolic blood pressure at 10 mg/kg, po after 3 hrs by invasive carotid artery cannulation method relative to control.
For data set [25], the system named is Rattus norvegicus. Kind of data set: Antihypertensive activity in Norwegian albino rat assessed as inhibition of diastolic blood pressure at 10 mg/kg, po after 2 hrs by invasive carotid artery cannulation method relative to control.

A value given as a limit tells only on which side of the number the result lay.

Sequence of Myosin light chain kinase, smooth muscle (Q15746 whole entry): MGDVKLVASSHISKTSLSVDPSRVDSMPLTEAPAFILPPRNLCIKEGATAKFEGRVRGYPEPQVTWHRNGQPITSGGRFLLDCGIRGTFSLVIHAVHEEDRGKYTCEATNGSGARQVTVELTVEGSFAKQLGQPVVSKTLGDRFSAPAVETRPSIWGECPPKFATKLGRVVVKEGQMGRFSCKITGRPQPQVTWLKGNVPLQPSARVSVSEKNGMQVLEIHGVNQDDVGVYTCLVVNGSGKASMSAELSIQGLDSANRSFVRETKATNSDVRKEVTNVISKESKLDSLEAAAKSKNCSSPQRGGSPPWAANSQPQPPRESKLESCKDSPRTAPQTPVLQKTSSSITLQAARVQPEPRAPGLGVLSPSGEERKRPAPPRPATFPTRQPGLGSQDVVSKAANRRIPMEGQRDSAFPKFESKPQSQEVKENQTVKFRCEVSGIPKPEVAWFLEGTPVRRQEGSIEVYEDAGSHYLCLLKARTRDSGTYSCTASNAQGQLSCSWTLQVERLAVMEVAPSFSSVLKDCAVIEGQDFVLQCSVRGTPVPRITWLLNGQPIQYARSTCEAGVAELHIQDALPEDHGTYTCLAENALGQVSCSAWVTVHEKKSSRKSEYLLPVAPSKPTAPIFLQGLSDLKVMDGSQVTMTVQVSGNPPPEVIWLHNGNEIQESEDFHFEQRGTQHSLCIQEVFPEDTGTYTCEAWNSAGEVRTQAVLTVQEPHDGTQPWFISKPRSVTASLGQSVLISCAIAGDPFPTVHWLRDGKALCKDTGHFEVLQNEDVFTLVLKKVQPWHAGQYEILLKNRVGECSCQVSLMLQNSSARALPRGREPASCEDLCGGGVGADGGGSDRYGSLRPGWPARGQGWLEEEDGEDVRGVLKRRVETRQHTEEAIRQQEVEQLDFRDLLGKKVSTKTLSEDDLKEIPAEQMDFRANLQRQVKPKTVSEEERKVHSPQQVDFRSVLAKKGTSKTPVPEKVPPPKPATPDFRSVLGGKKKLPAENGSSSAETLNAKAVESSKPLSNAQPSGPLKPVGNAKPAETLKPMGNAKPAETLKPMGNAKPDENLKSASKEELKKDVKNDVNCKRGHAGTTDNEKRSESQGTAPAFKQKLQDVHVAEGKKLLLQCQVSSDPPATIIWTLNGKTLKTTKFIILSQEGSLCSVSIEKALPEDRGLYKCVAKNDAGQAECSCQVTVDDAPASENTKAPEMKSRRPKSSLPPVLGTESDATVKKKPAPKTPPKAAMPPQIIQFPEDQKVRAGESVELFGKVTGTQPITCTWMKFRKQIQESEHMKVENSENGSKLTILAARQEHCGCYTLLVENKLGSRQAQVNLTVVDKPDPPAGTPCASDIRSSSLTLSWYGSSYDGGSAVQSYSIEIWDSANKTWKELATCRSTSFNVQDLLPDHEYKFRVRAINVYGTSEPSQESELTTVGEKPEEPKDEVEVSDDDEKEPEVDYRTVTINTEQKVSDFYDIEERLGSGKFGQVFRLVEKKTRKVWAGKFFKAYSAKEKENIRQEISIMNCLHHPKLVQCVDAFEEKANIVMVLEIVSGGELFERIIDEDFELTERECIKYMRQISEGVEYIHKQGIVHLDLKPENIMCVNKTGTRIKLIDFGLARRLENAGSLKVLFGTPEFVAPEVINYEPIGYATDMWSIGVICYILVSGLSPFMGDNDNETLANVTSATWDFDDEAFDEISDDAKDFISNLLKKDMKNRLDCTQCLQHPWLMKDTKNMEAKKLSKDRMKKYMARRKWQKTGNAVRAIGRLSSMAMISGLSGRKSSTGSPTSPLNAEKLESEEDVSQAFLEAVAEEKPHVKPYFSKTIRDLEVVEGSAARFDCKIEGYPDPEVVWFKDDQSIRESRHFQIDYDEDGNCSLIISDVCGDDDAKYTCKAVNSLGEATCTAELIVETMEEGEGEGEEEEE

On to `COC(=O)C1=C(C)N=C2Sc3ccccc3N2C1c1ccc(Cl)cc1` (stereo not drawn), for which the inhibition in vivo at 10 mg/kg with Rattus norvegicus [1] was determined as 24.8%; with Rattus norvegicus [2], 38%; in the data set on Rattus norvegicus [3], 40.3%; with Rattus norvegicus [4], 4.42%; in the data set with Rattus norvegicus [6], 28.8%; in the data set on Rattus norvegicus [7], 31.4%. Besides, the inhibition in vivo at 10 mg/kg in the data set on Rattus norvegicus [8] turned out to be 15.9%; with Rattus norvegicus [9], 33.6%; with Rattus norvegicus [10], 2.21%; with Rattus norvegicus [12] it was 24.8%; in the data set on Rattus norvegicus [13], 28.8%; in the data set with Rattus norvegicus [14], 31%. The inhibition in vivo at 10 mg/kg in the data set with Rattus norvegicus [15] is 11.5%; in the data set on Rattus norvegicus [16] it was 14.6%; with Rattus norvegicus [17], 49.6%; in the data set with Rattus norvegicus [18], 2.65%. In the data set with Rattus norvegicus [5], the UI is 0.36. In addition, the logD in “physchem” was determined as 5.44. For the same compound, the IC50 in data set [11] is more than 100 µM; in data set [19] (read-out: IC50), 9.1 µM; in [19] (read-out: pIC50 (converted)), 11000 µM.

On to `COC(=O)C1=C(C)N=C2Sc3ccccc3N2C1c1ccc(OC)cc1` (stereo not drawn), for which the inhibition in vivo at 10 mg/kg in the data set on Rattus norvegicus [1] came to 20%; in the data set on Rattus norvegicus [2], 40%; in the data set on Rattus norvegicus [3], 48.9%; in the data set with Rattus norvegicus [4] it was 7.08%; in the data set with Rattus norvegicus [6], 25.3%; in the data set on Rattus norvegicus [7], 31.1%. For the same compound, the inhibition in vivo at 10 mg/kg with Rattus norvegicus [8] came out at 15.9%; with Rattus norvegicus [9], 35.6%; with Rattus norvegicus [10] it was 4.42%; in the data set with Rattus norvegicus [12], 27%; in the data set on Rattus norvegicus [13], 24.4%; with Rattus norvegicus [14] it was 31%. The inhibition in vivo at 10 mg/kg in the data set with Rattus norvegicus [15] worked out at 1.78%; in the data set with Rattus norvegicus [16], 13.3%; in the data set on Rattus norvegicus [17] it was 42.5%; in the data set on Rattus norvegicus [18], 1.33%. The UI with Rattus norvegicus [5] is on record as 0.54. Further, in “physchem”, the logD turned out to be 4.64. Moreover, the IC50 in [11] is more than 100 µM; in [19] (read-out: IC50), 2.14 µM; in data set [19] (read-out: pIC50 (converted)), 46700 µM.

On to `COC(=O)C1=C(C)N=C2Sc3ccccc3N2C1c1ccc([N+](=O)[O-])cc1` (stereo not drawn), for which the inhibition in vivo at 10 mg/kg was 24.8% in the data set with Rattus norvegicus [1]; 46.9% in the data set with Rattus norvegicus [2]; 46.9% with Rattus norvegicus [3]; 4.42% in the data set with Rattus norvegicus [4]; 38% in the data set with Rattus norvegicus [6]; 40.3% with Rattus norvegicus [7]. The inhibition in vivo at 10 mg/kg came out at 15.9% with Rattus norvegicus [8]; 42.5% with Rattus norvegicus [9]; 2.21% in the data set on Rattus norvegicus [10]; 24.8% with Rattus norvegicus [12]; 27% in the data set on Rattus norvegicus [13]; 31% with Rattus norvegicus [14]. For the same compound, the inhibition in vivo at 10 mg/kg in the data set with Rattus norvegicus [15] was determined as 4.87%; in the data set with Rattus norvegicus [16] it was 13.7%; in the data set on Rattus norvegicus [17] it was 48.7%; with Rattus norvegicus [18], 0%. In addition, the UI in the data set on Rattus norvegicus [5] turned out to be 0.2. The logD in “physchem” stood at 4.49. The IC50 in data set [11] is more than 100 µM; in data set [19] (read-out: IC50), 2.04 µM; in data set [19] (read-out: pIC50 (converted)), 49000 µM.

With `COC(=O)C1=C(C)N=C2Sc3ccccc3N2C1c1ccc(O)c(OC)c1` (stereo not drawn), the inhibition in vivo at 10 mg/kg in the data set with Rattus norvegicus [1] worked out at 19.8%; in the data set with Rattus norvegicus [2], 40.1%; in the data set with Rattus norvegicus [3] it was 41%; in the data set with Rattus norvegicus [4], 7.08%; with Rattus norvegicus [6] it was 32.4%; in the data set with Rattus norvegicus [7], 36.5%. The inhibition in vivo at 10 mg/kg was 15.9% with Rattus norvegicus [8]; 37.8% with Rattus norvegicus [9]; 4.42% in the data set on Rattus norvegicus [10]; 27% with Rattus norvegicus [12]; 27.5% in the data set with Rattus norvegicus [13]; 31% with Rattus norvegicus [14]. The inhibition in vivo at 10 mg/kg was 5.41% with Rattus norvegicus [15], 13.1% in the data set with Rattus norvegicus [16], 42.5% in the data set with Rattus norvegicus [17] and 0.9% in the data set on Rattus norvegicus [18]. Also, in the data set on Rattus norvegicus [5], the UI was 0.2. This compound also came in with a logD in the data set “physchem” of 3.89. Besides, the IC50 in data set [11] was more than 100 µM; in [19] (read-out: IC50), 3.67 µM; in data set [19] (read-out: pIC50 (converted)), 27200 µM.

Regarding `COC(=O)C1=C(C)NC(C)=C(C(=O)OC)C1c1ccccc1[N+](=O)[O-]` [NIFEDIPINE], the inhibition in vivo at 10 mg/kg worked out at 19.1% in the data set with Rattus norvegicus [1]; 13.8% in the data set on Rattus norvegicus [20]; 52% in the data set with Rattus norvegicus [2]; 53.8% in the data set on Rattus norvegicus [21]; 54.2% with Rattus norvegicus [3]; 32.9% in the data set on Rattus norvegicus [6]. For the same compound, the inhibition in vivo at 10 mg/kg came out at 41.8% in the data set on Rattus norvegicus [7]; 47.6% in the data set on Rattus norvegicus [9]; 6.22% with Rattus norvegicus [22]; 16% in the data set on Rattus norvegicus [23]; 37.3% with Rattus norvegicus [24]; 23.1% in the data set on Rattus norvegicus [13]. Moreover, the inhibition in vivo at 10 mg/kg in the data set with Rattus norvegicus [15] came to 10.7%; with Rattus norvegicus [25] it was 26.7%; in the data set on Rattus norvegicus [16], 14.2%; with Rattus norvegicus [18], 4.89%. Moreover, in the data set with Rattus norvegicus [5], the UI is on record as 0.54. The IC50 in [11] worked out at 2.34 µM; in data set [19] (read-out: IC50) it was 2.02 µM.

The term inhibition in vivo denotes the change of the read-out against control, counted positive when it falls. Usually logD stands for the decadic logarithm of the distribution of all forms, ionised or not, between an organic phase and buffer at a given pH. Low readings indicate a more hydrophilic compound, high ones a more lipophilic compound.
